Measured values: ChEMBL document CHEMBL1250448, “Inhibitor hijacking of Akt activation” (Nat Chem Biol, 2009)
Calls of active or inactive are those of the source. The rule behind the calls is not given here.

Legend:
HEK-293T [1] = test: Induction of myristoylated AKT2 M225G and kinase dead D289A mutant Thr308 hyperphosphorylation expressed in HEK293T cells at 10 uM after 30 mins by immunoblotting; type: cell-based
[2] = Inhibition of myristoylated AKT3 M229G mutant expressed in HEK293T cells by in vitro immunoprecipitation kinase assay; type: cell-based; settings: hek-293t
Outline: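 Myristoylated HA-tagged Akt3 was expressed in HEK293T cells, which were lysed in Tris pH 7.5 buffer containing Triton X, protease and phosphatase inhibitors. Lysates were protein-normalised and immunoprecipitated overnight at 4°C on BSA-blocked anti-HA matrix. Kinase activity of the immunoprecipitate was measured in vitro across inhibitor concentrations to derive IC50.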

HEK-293T [3] = test: Induction of nonmyristoylated AKT2 M225G and kinase dead D289A mutant Thr308 hyperphosphorylation expressed in HEK293T cells at 10 uM after 30 mins by immunoblotting; type: cell-based
HEK-293T [4] = test: Induction myristoylated AKT2 M225G mutant Thr308 hyperphosphorylation expressed in HEK293T cells at 10 uM after 30 mins by immunoblotting; type: cell-based
HEK-293T [5] = test: Induction myristoylated AKT2 M225G mutant Ser473 hyperphosphorylation expressed in HEK293T cells at 10 uM after 30 mins by immunoblotting; type: cell-based
[6] = biological target: T1, RAC-alpha serine/threonine-protein kinase (Homo sapiens, UniProt P31749); test: Induction of AKT1 Thr308 phosphorylation expressed in IGF1-stimulated HEK293 cells treated 20 mins before IGF1 stimulation by immunoblotting; type: cell-based
T1 sequence (P31749 whole entry): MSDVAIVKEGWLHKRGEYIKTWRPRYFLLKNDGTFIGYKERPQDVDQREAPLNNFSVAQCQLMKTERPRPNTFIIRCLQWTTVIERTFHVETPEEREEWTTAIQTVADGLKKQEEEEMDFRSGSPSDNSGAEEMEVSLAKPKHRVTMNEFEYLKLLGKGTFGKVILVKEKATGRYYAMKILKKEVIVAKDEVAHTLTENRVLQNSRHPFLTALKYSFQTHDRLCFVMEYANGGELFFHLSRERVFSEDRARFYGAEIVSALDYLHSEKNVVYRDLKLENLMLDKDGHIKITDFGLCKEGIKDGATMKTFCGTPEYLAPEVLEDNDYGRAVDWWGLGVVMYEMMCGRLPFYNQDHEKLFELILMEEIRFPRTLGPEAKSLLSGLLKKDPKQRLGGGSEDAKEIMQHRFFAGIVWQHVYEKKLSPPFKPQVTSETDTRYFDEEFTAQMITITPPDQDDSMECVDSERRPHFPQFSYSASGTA
Outline: (§1)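 HEK293 cells (not transfected), serum-starved overnight, then given inhibitor for 20 min before 50 ng/ml IGF-1 for a further 10 min. Cells detached in ice-cold Ca/Mg-free PBS with 0.04% EDTA and lysed in Tris pH 7.5 Triton buffer with protease/phosphatase inhibitors. Lysates cleared at 14000 g, protein equalised by Bradford, and pThr308, pSer473 and GSK3β pSer9 read by immunoblot with ECL.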

[7] = biological target: T1, RAC-alpha serine/threonine-protein kinase; test: Inhibition of wild type AKT1 expressed in HEK293 cells assessed as reduction of IGF1-induced GSK3-beta Ser9 phosphorylation treated 20 mins before IGF1 stimulation by immunoblotting; type: cell-based
Outline: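 Untransfected HEK293 cells carrying endogenous Akt were serum-starved overnight. They were treated with compound for 20 min, then stimulated with 50 ng/ml IGF-1 for 10 min. DMSO stocks were diluted 1:1000. Lysates in Tris pH 7.5/Triton buffer with phosphatase inhibitors were immunoblotted for GSK3β Ser9 and Akt Thr308/Ser473 phosphorylation, read by ECL.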

[8] = system: RAC-alpha serine/threonine-protein kinase (Homo sapiens), P31749 [M227G]; test: Inhibition of myristoylated AKT1 M227G mutant expressed in HEK293T cells assessed as reduction of GSK3-beta Ser9 phosphorylation after 30 mins by immunoblotting; type: cell-based; settings: HEK-293T
RAC-alpha serine/threonine-protein kinase (Homo sapiens), P31749 [M227G], sequence (P31749 whole entry M227G): as the sequence (P31749 whole entry) above, with M227G counted along it

[9] = biological target: RAC-alpha serine/threonine-protein kinase (Homo sapiens, UniProt P31749, M227G); test: Inhibition of myristoylated AKT1 M227G mutant expressed in HEK293T cells by in vitro immunoprecipitation kinase assay; type: cell-based, HEK-293T
RAC-alpha serine/threonine-protein kinase (Homo sapiens, UniProt P31749, M227G), sequence (P31749 whole entry M227G, canonical isoform): as the sequence (P31749 whole entry) above, with M227G counted along it
Outline: (§2)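 Myristoylated HA-tagged Akt (wild-type or analog-sensitive isoforms) was transfected by Lipofectamine into HEK293T cells. Cells were lysed in Tris pH 7.5/NaCl/EDTA/EGTA/Triton buffer with protease and phosphatase inhibitors. Akt was immunoprecipitated overnight at 4°C on BSA-blocked anti-HA matrix, and the washed immunoprecipitate was used for the in vitro kinase assay. IC50 was determined from kinase activity.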

HEK-293T [10] = test: Induction of myristoylated AKT3 M229G mutant Ser473 hyperphosphorylation expressed in HEK293T cells at 10 uM after 30 mins by immunoblotting; type: cell-based
[11] = system: RAC-alpha serine/threonine-protein kinase (Homo sapiens), P31749 [M227G]; test: Induction of myristoylated AKT1 M227G mutant Thr308 hyperphosphorylation expressed in HEK293 cells after 30 mins by immunoblotting; settings: HEK-293
[12] = biological target: T1, RAC-alpha serine/threonine-protein kinase; test: Induction of AKT1 Ser473 phosphorylation expressed in IGF1-stimulated HEK293 cells treated 20 mins before IGF1 stimulation by immunoblotting; type: cell-based; outline: as §1
[13] = Inhibition of myristoylated AKT2 M225G mutant expressed in HEK293T cells by in vitro immunoprecipitation kinase assay; type: cell-based; settings: hek-293t; outline: as §2
HEK-293T [14] = test: Induction of myristoylated AKT3 M229G mutant Thr308 hyperphosphorylation expressed in HEK293T cells at 10 uM after 30 mins by immunoblotting; type: cell-based
[15] = biological target: T1, RAC-alpha serine/threonine-protein kinase; test: Inhibition of myristoylated wild type AKT1 expressed in HEK293T cells by in vitro immunoprecipitation kinase assay; type: cell-based, HEK-293T
Outline: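 Myristoylated HA-tagged wild-type or analog-sensitive Akt1/2/3 expressed in HEK293T cells, then immunoprecipitated on anti-HA matrix. The immunoprecipitate was used in an in vitro kinase assay with Tris pH 7.5 buffer containing 10 mM MgCl2, β-glycerophosphate, orthovanadate and 2 mM DTT. IC50 determined from inhibitor titration.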

[16] = system: RAC-alpha serine/threonine-protein kinase (Homo sapiens), P31749 [M227G]; test: Induction of myristoylated AKT1 M227G mutant Ser473 hyperphosphorylation expressed in HEK293 cells after 30 mins by immunoblotting; settings: HEK-293

For `CC(C)(C)n1nc(Cc2cccc(I)c2)c2c(N)ncnc21`, the Activity (HEK-293T [1]) was “Active”, the IC50 [2] was 120 nM and the Activity (HEK-293T [3]) was “Active”. For the same molecule, the Activity (HEK-293T [4]) was “Active”, the Activity (HEK-293T [5]) was “Active” and the Activity [6] was “inactive”. For the same molecule, the inhibition [7] was “inactive”, the inhibition [8] was “Active” and the IC50 [9] was 28 nM. The Activity (HEK-293T [10]) was “Active”, the Activity [11] was “Dose-dependent effect” and the Activity [12] was “inactive”. For the same molecule, the IC50 [13] was 240 nM, the Activity (HEK-293T [14]) was “Active” and the IC50 [15] was > 10000 nM. For the same molecule, the Activity [16] was “Dose-dependent effect”.
